Assay results as given in ChEMBL document CHEMBL3351603, “Design of a hydrogen peroxide-activatable agent that specifically targets cancer cells” (Bioorg Med Chem, 2014).

How the values were obtained:
[1] = Cytotoxicity against human MA9.3 cells after 48 hrs by MTT assay; assay type: functional, cell-based
Summary of the method: (§1)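 Cells seeded at 4 × 10^4/well and held overnight at 37°C. Exposed 48 h to freshly dissolved compound. Cells were then pelleted, the medium replaced with fresh medium holding MTT (5 mg/mL stock), and incubated 4 h. Formazan dissolved in DMSO and read at 575 nm. IC50 from a four-parameter sigmoid fit. Triplicates, assay run twice. MA9.3RAS (MLL-AF9 + NrasG12D-transformed CD34+ cells) grown in IMDM with 20% bovine calf serum. Cord-blood CD34+ cells grown in the same medium plus SCF, IL-3, IL-6, Flt-3L and TPO.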

[2] = Selectivity ratio of IC50 for human primary CD34+ blood stem cells to IC50 for human MA9.3 cells; settings: primary CD34+ blood stem cells versus MA9.3 cells, read-out: Ratio IC50
Homo sapiens = species on record: Homo sapiens; experiment: Decrease in ROS level in human MA9.3 cells at 20 uM DCF fluorescence assay; assay type: functional, cell-based; settings: TDE = time-dependent effect
Summary of the method: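 Actively growing MA9.3RAS cells suspended in 1× HBSS at 4×10^5 cells/ml. DCF-DA added to 10 μM final, with HBSS alone as blank. Compound added in HBSS to 20 μM final. Plate held at 37°C and fluorescence (ex 485/em 535 nm) read every 15 min for 1 h, with light exposure limited. Mean ± SD of six replicates, unpaired t-test.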

[3] = Decrease in KEAP1 protein expression in human MA9.3 cells at 20 uM after 24 hrs relative to control
[4] = Decrease in ROS level in human MA9.3 cells assessed as fluorescence intensity at 20 uM DCF fluorescence assay (reference value: 1.06 +/- 0.13 no_unit); assay type: functional
[5] = Cytotoxicity against human CD34-positive blood stem/progenitor cells after 48 hrs by MTT assay; assay type: cell-based; summary of the method: as §1

SMILES | IC50 [1] [µM] | selectivity ratio [2] | also measured
CN(CC(=O)NC1=CC(=O)C=CC1=O)c1ccccc1 | 21 | – | –
O=C(CNC1CCCCC1)Nc1cc(O)ccc1O | 2 | 11.5 | Activity (Homo sapiens): tde; Ratio [3]: 0.65; Flu intensity [4]: 4.31; Activity [5]: Non-toxic
O=C(COc1ccccc1)Nc1cc(O)ccc1O | 3 | – | –
C=C1C(=O)O[C@@H]2[C@H]3O[C@]3(C)CC/C=C(\C)CC[C@@H]12 | 3 | 2.1 | –
CN(CC(=O)Nc1cc(O)ccc1O)c1ccccc1 | 6 | 2 | –
CC(=O)Nc1cc(O)ccc1O | 35 | – | –
O=C(CNc1ccccc1)Nc1cc(O)ccc1O | 13 | – | –
COc1ccc(OC)c(NC(=O)CN(C)c2ccccc2)c1 | > 100 | – | –
O=C(CO)Nc1cc(O)ccc1O | 12 | – | –
CN(CC(=O)Nc1cc(O)ccc1O)C1CCCCC1 | 9 | 3.8 | –
NC1=CC(=O)C=CC1=O | 16 | – | –
COc1cc(/C=C/C(=O)N2CCC=CC2=O)cc(OC)c1OC [PIPLARTINE] | 2 | 3.7 | –
O=C(CSc1ccccc1)Nc1cc(O)ccc1O | 5 | – | –
CCCN(C)CC(=O)Nc1cc(O)ccc1O | 18 | – | –
CN(CC(=O)Nc1cccc(O)c1)c1ccccc1 | > 100 | – | –
CN(CC(=O)Nc1ccccc1O)c1ccccc1 | > 100 | – | –
